In brackets after ≈: the same amount, converted by molar mass.
Assays:
[1] = Stability in pH 4.0 phosphate buffer assessed as compound remaining level at […] incubated for 24 hrs at 37 degC by HPLC method; assay type: physicochemical; details: for remaining at 24 h: pH 4.0 phosphate buffer, pH 4, read-out: Stability
[2] = Distribution coefficient, log D of the compound in PBS/n-octanol at pH 7.4 at 25 degC by HPLC method; assay type: physicochemical
How it was run: (§1)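 Miniaturised shake-flask method: water/n-octanol for log P and PBS pH 7.4/n-octanol for log D, at 25 °C. Tubes were shaken overnight at 500 rpm and centrifuged at 16000 RCF for 20 min to separate the phases. Compound in each phase was quantified by reversed-phase C18 HPLC with the column at 37 °C. Run in triplicate.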

[3] = Stability in pH 6.8 SIF assessed as compound remaining level at 120 mg/mL incubated for 24 hrs at 37 degC by HPLC method
How it was run: (§2)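 SGF (pH 1.2) and SIF (pH 6.8) were prepared per USP 2000. Compound was incubated at 37 °C and sampled at 0 and 24 h. Samples were quenched with ice-cold acetonitrile and centrifuged. Prodrug and bergenin were measured by compound-specific isocratic RP-C8 HPLC-UV. Each analysis in triplicate.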

[4] = Stability in pH 1.2 SGF assessed as compound remaining level at 120 mg/mL incubated for 24 hrs at 37 degC by HPLC method; how it was run: as §2
[5] = Partition coefficient, log P of the compound in water/n-octanol at pH 7.4 at 25 degC by HPLC method; assay type: physicochemical; how it was run: as §1
[6] = Solubility in water; assay type: physicochemical
Tumor necrosis factor = Tumor necrosis factor (Homo sapiens, UniProt P01375); assay: Inhibition of TNFalpha (unknown origin)
[7] = Solubility in pH 5.0 buffer; assay type: physicochemical
[8] = Solubility in pH 1.0 buffer; assay type: physicochemical
[9] = Partition coefficient, log P of the compound; assay type: physicochemical; details: octanol/water; how it was run: as §1
Interleukin-6 = Interleukin-6 (Homo sapiens, UniProt P05231); assay: Inhibition of IL6 (unknown origin)
[10] = Solubility in pH 3.0 buffer; assay type: physicochemical
[11] = Partition coefficient, log P of the compound in water/n-octanol at 25 degC by HPLC method; details: pH 7.4

Chain of Interleukin-6 (P05231 whole entry): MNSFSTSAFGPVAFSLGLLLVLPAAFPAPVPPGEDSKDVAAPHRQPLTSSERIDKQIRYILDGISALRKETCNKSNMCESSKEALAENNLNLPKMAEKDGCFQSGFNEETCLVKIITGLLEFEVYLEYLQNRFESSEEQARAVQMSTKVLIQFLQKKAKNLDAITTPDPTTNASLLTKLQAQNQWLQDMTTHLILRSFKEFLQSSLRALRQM
Chain of Tumor necrosis factor (P01375 whole entry): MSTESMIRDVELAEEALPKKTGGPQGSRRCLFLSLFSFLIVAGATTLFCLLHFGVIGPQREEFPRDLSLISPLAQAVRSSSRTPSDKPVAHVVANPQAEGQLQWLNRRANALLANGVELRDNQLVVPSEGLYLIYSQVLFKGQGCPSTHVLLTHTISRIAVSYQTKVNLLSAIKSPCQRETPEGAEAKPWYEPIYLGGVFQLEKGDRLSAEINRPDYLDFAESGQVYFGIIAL

| Structure (SMILES) | remaining at 24 h [1] [%] | logD [2] | Stability [3] [%] | Stability [4] [%] | logP [5] | other results |
| --- | --- | --- | --- | --- | --- | --- |
| COc1c(OC(=O)c2c(Cl)cc(Cl)cc2Cl)cc2c(c1O)[C@@H]1O[C@H](COC(=O)c3c(Cl)cc(Cl)cc3Cl)[C@@H](O)[C@H](O)[C@H]1OC2=O | 76 | 3.89 | 87.5 | 86.5 | 3.693 |  |
| COc1c(OC(=O)c2c(F)cccc2F)cc2c(c1O)[C@@H]1O[C@H](COC(=O)c3c(F)cccc3F)[C@@H](O)[C@H](O)[C@H]1OC2=O |  | 1.86 |  |  | 1.801 |  |
| CCCCCC(=O)OC[C@H]1O[C@H]2c3c(cc(OC(=O)CCCCC)c(OC)c3OC(=O)CCCCC)C(=O)O[C@@H]2[C@@H](OC(=O)CCCCC)[C@@H]1OC(=O)CCCCC |  | 6.06 |  |  | 5.967 |  |
| COc1c(O)cc2c(c1O)[C@@H]1O[C@H](CO)[C@@H](O)[C@H](O)[C@H]1OC2=O [BERGENIN] | 102 | -0.947 | 101 | 111 | -0.555 | solubility [6]: > 1 mg/mL; IC50 (Tumor necrosis factor): 12.5 µM; solubility [7]: 1.22 mg/mL (≈ 3.72 mM); solubility [8]: 1.29 mg/mL (≈ 3.93 mM); logP [9]: -1.06; IC50 (Interleukin-6): 0.208 µM; solubility [10]: 1.08 mg/mL (≈ 3.29 mM) |
| CCCCCCCC(=O)OC[C@H]1O[C@H]2c3c(cc(OC(=O)CCCCCCC)c(OC)c3OC(=O)CCCCCCC)C(=O)O[C@@H]2[C@@H](OC(=O)CCCCCCC)[C@@H]1OC(=O)CCCCCCC |  | 6.11 |  |  | 6.011 |  |
| Nc1ncn([C@@H]2O[C@H](CO)[C@@H](O)[C@H]2O)c(=O)n1 [AZACITIDINE] |  |  |  |  |  | solubility [6]: 89 mg/mL (≈ 364 mM); logP [9]: -3.1 |
| COc1c(OC(C)=O)cc2c(c1O)[C@@H]1O[C@H](COC(C)=O)[C@@H](O)[C@H](O)[C@H]1OC2=O |  | -1.06 |  |  | -0.494 |  |
| COc1c(OC(=O)c2ccccc2C)cc2c(c1OC(=O)c1ccccc1C)[C@@H]1O[C@H](COC(=O)c3ccccc3C)[C@@H](OC(=O)c3ccccc3C)[C@H](O)[C@H]1OC2=O |  | 1.61 |  |  | 1.751 |  |
| COc1c(O)cc2c(c1O)[C@@H]1O[C@H](COC(=O)c3ccc([N+](=O)[O-])cc3)[C@@H](O)[C@H](O)[C@H]1OC2=O |  | 1.53 |  |  | 1.563 |  |
| COc1c(OC(=O)c2ccc([N+](=O)[O-])cc2)cc2c(c1O)[C@@H]1O[C@H](COC(=O)c3ccc([N+](=O)[O-])cc3)[C@@H](O)[C@H](O)[C@H]1OC2=O | 45 | 2.65 | 59.5 | 91.6 | 2.508 |  |
| COc1c(OC(=O)c2ccc(C(C)(C)C)cc2)cc2c(c1OC(=O)c1ccc(C(C)(C)C)cc1)[C@@H]1O[C@H](COC(=O)c3ccc(C(C)(C)C)cc3)[C@@H](OC(=O)c3ccc(C(C)(C)C)cc3)[C@H](OC(=O)c3ccc(C(C)(C)C)cc3)[C@H]1OC2=O | 104 | 0.162 | 86.1 | 109 | 0.771 |  |
| COc1c(OC(C)=O)cc2c(c1OC(C)=O)[C@@H]1O[C@H](COC(C)=O)[C@@H](OC(C)=O)[C@H](O)[C@H]1OC2=O |  | 0.429 | 41.8 | 92.3 | 1.181 | Stability ([1]; buffer, pH 4, 24 h): 122.03% |
| COc1c(OC(=O)c2ccccc2)cc2c(c1OC(=O)c1ccccc1)[C@@H]1O[C@H](COC(=O)c3ccccc3)[C@@H](O)[C@H](O)[C@H]1OC2=O |  | 1.77 |  |  | 2.553 |  |
| COc1c(OCc2ccccc2)cc2c(c1OCc1ccccc1)[C@@H]1O[C@H](CO)[C@@H](O)[C@H](O)[C@H]1OC2=O | 52.4 | 1.98 | 90.5 | 68.8 |  | logP [11]: 1.965 |
| CCCOc1cc2c(c(OCCC)c1OC)[C@@H]1O[C@H](CO)[C@@H](O)[C@H](O)[C@H]1OC2=O |  | 1.51 |  |  | 1.655 |  |
| CCCCOc1cc2c(c(OCCCC)c1OC)[C@@H]1O[C@H](CO)[C@@H](O)[C@H](O)[C@H]1OC2=O |  | 2.83 |  |  |  | logP [11]: 2.495 |
| COc1c(OC(C)=O)cc2c(c1OC(C)=O)[C@@H]1O[C@H](COC(C)=O)[C@@H](OC(C)=O)[C@H](OC(C)=O)[C@H]1OC2=O [BERGENIN PENTAACETATE] | 119 | 0.516 | 100 | 99.1 | 1.155 |  |
| COc1c(OC(=O)c2ccc(C(C)(C)C)cc2)cc2c(c1OC(=O)c1ccc(C(C)(C)C)cc1)[C@@H]1O[C@H](COC(=O)c3ccc(C(C)(C)C)cc3)[C@@H](O)[C@H](O)[C@H]1OC2=O | 95 | 0.552 | 93.5 | 106 | 0.599 |  |
| COc1c(OC(=O)CC(C)C)cc2c(c1OC(=O)CC(C)C)[C@@H]1O[C@H](COC(=O)CC(C)C)[C@@H](OC(=O)CC(C)C)[C@H](OC(=O)CC(C)C)[C@H]1OC2=O |  | 6.45 |  |  | 6.358 |  |
